ChEMBL document CHEMBL4007469, “Design and synthesis of dalbergin analogues and evaluation of anti-osteoporotic activity” (Bioorg Med Chem Lett, 2017)
The source made the active and inactive calls. The calls are words filed in the database; no cut-off is given here.

Experiments:
Mus musculus [1] = assay: In vivo induction of osteogenesis in Balb/c mouse assessed as increase in Runx2 mRNA level in calvaria at 1 mg/kg/day, sc over calvarial surface for 5 consecutive days by RT-PCR method relative to control; assay type: functional
Procedure, shortened: (§1)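 Three-week-old Balb/c mice (3 per group) injected subcutaneously over the calvarial surface daily for 5 consecutive days at 0.1, 0.5, 1 and 5 mg/kg/day. Calvaria fixed in 4% formaldehyde, paraffin-embedded, H&E-stained; tetracycline and calcein (20 mg/kg each, ip) given for MAR/BFR histomorphometry; calvarial mRNA by RT-PCR. Mean ± SE, three independent experiments, versus untreated.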

[2] = Induction of osteoblast differentiation in mouse calvarial cells assessed as compound concentration required for maximum increase in ALP activity using PNPP as substrate after 48 hrs; assay type: functional, Calvarial cell
[3] = Induction of osteoblast differentiation in mouse calvarial cells assessed as increase in ALP activity using PNPP as substrate after 48 hrs; assay type: functional, cell-based; details: Calvarial cell
[4] = Induction of osteoblast differentiation in mouse calvarial cells assessed as increase in BMP2 mRNA expression at 1 pM after 24 hrs by qRT-PCR method relative to control; assay type: functional, Calvarial cell
Procedure, shortened: (§2)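 Mouse calvarial osteoblasts exposed to 1 pM for 24 h; BMP2, RunX2 and COL1 mRNA by quantitative PCR with GAPDH as internal control. Mean ± SE of three independent experiments versus untreated cells.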

[5] = Induction of mineralization in mouse calvarial cells assessed as increase in COL1 mRNA expression at 1 pM after 24 hrs by qRT-PCR method relative to control; assay type: functional, Calvarial cell; procedure, shortened: as §2
Mus musculus [6] = assay: In vivo induction of osteogenesis in Balb/c mouse assessed as bone formation at 0.5 to 1 mg/kg/day, sc over calvarial surface for 5 consecutive days by hematoxylin and eosin staining based fluorescence microscopic method; assay type: functional, organism-based; procedure, shortened: as §1
Mus musculus [7] = assay: In vivo induction of osteogenesis in Balb/c mouse assessed as increase in COL1 mRNA level in calvaria at 1 mg/kg/day, sc over calvarial surface for 5 consecutive days by RT-PCR method relative to control; assay type: functional; procedure, shortened: as §1
Mus musculus [8] = assay: Anti-osteoporotic activity in ovariectomized postmenopausal Balb/c mouse model assessed as improvement in micro-artchitectural parameter in tibia by measuring trabecular number at 1 mg/kg, po qd via gavage for 6 weeks by micro CT-scan analysis (reference value: 1.49 +/- 0.25 /millimeter); assay type: functional
Procedure, shortened: (§3)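 Female Balb/c mice, 8 weeks old, ovariectomized, 6 weeks osteopenia development, then 1.0 mg/kg/day or gum acacia vehicle by oral gavage once daily for 6 weeks (sham, OVx and treated groups). Bones collected after sacrifice for micro-CT of trabecular microarchitecture (BV/TV, Tb.N, Tb.Th, Tb.Sp, SMI) and biomechanical testing of femur and vertebrae (energy, stiffness); mean ± SE versus OVx.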

Mus musculus [9] = assay: Anti-osteoporotic activity in ovariectomized postmenopausal Balb/c mouse model assessed as improvement in micro-artchitectural parameter in tibia by measuring structural model index at 1 mg/kg, po qd via gavage for 6 weeks by micro CT-scan analysis (reference value: 2.32 +/- 0.08); assay type: functional; procedure, shortened: as §3
Mus musculus [10] = assay: Anti-osteoporotic activity in ovariectomized postmenopausal Balb/c mouse model assessed as improvement in micro-artchitectural parameter in vertebrae by measuring trabecular thickness at 1 mg/kg, po qd via gavage for 6 weeks by micro CT-scan analysis (reference value: 0.047 +/- 0.001 millimeter); assay type: functional; procedure, shortened: as §3
Mus musculus [11] = assay: Anti-osteoporotic activity in ovariectomized postmenopausal Balb/c mouse model assessed as femur bone breaking strength by measuring stiffness at 1 mg/kg, po qd via gavage for 6 weeks by micro CT-scan analysis (reference value: 34.3 +/- 1.84 N/mm); assay type: functional; procedure, shortened: as §3
Mus musculus [12] = assay: Anti-osteoporotic activity in ovariectomized postmenopausal Balb/c mouse model assessed as vertebrae compressive strength by measuring energy at 1 mg/kg, po qd via gavage for 6 weeks by micro CT-scan analysis (reference value: 224.75 +/- 1.06 mJ); assay type: functional; procedure, shortened: as §3
Mus musculus [13] = assay: Anti-osteoporotic activity in ovariectomized postmenopausal Balb/c mouse model assessed as mineral apposition rate at 1 mg/kg, po qd via gavage for 6 weeks by fluorochromes tetracycline and calcein labeling based histomorphometric analysis (reference value: 0.099 +/- 0.01 umeter/day); assay type: functional
Mus musculus [14] = assay: Anti-osteoporotic activity in ovariectomized postmenopausal Balb/c mouse model assessed as increase in BMP2 gene expression in femur bone at 1 mg/kg, po qd via gavage for 6 weeks by RT-PCR method; assay type: functional, organism-based
Procedure, shortened: (§4)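 Eight-week-old female Balb/c mice, ovariectomized and left 6 weeks for osteopenia to develop; groups sham+vehicle, OVx+vehicle, OVx+1.0 mg/kg/day, dosed once daily by oral gavage for 6 weeks in gum acacia/distilled water vehicle. Mice kept at 21°C, 12 h light/dark, chow and water ad libitum. Femoral bone mRNA or serum measured after sacrifice; mean ± SE versus OVx group.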

Mus musculus [15] = assay: Anti-osteoporotic activity in ovariectomized postmenopausal Balb/c mouse model assessed as increase in OPG gene expression in femur bone at 1 mg/kg, po qd via gavage for 6 weeks by RT-PCR method; assay type: functional, organism-based; procedure, shortened: as §4
Mus musculus [16] = assay: Anti-osteoporotic activity in ovariectomized postmenopausal Balb/c mouse model assessed as increase in OCN gene expression in femur bone at 1 mg/kg, po qd via gavage for 6 weeks by RT-PCR method; assay type: functional, organism-based; procedure, shortened: as §4
Mus musculus [17] = assay: Anti-osteoporotic activity in ovariectomized postmenopausal Balb/c mouse model assessed as decrease in RANKL mRNA expression at 1 mg/kg, po qd via gavage for 6 weeks by RT-PCR method; assay type: functional, organism-based; procedure, shortened: as §4
Mus musculus [18] = assay: Anti-osteoporotic activity in ovariectomized postmenopausal Balb/c mouse model assessed as decrease in TRAP mRNA expression at 1 mg/kg, po qd via gavage for 6 weeks by RT-PCR method; assay type: functional, organism-based; procedure, shortened: as §4
Mus musculus [19] = assay: Osteogenic activity in Balb/c mouse drill-hole fracture model assessed as increase in Sox9 mRNA level at 1 mg/kg, po qd via gavage for 21 days by RT-PCR method
Mus musculus [20] = assay: Osteogenic activity in Balb/c mouse drill-hole fracture model assessed as increase in BMP4 mRNA level at 1 mg/kg, po qd via gavage for 21 days by RT-PCR method
Mus musculus [21] = assay: Osteogenic activity in Balb/c mouse drill-hole fracture model assessed as increase in Runx2 mRNA level at 1 mg/kg, po qd via gavage for 21 days by RT-PCR method
Mus musculus [22] = assay: Osteogenic activity in Balb/c mouse drill-hole fracture model assessed as increase in OCN mRNA level at 1 mg/kg, po qd via gavage for 21 days by RT-PCR method relative to control
Mus musculus [23] = assay: Osteogenic activity in Balb/c mouse drill-hole fracture model assessed as bone volume fraction at 1 mg/kg, po qd via gavage for 21 days by micro-CT method (reference value: 32.924 +/- 3.806%)
Mus musculus [24] = assay: Osteogenic activity in Balb/c mouse drill-hole fracture model assessed as trabecular separation at 1 mg/kg, po qd via gavage for 21 days by micro-CT method (reference value: 0.219 +/- 0.015 millimeter)

EC50 [3]: 2.3 µM
Structure (SMILES): COc1cc2oc(=O)cc(-c3ccccc3)c2cc1OCCCCCN1CCN(C)CC1
fold change (FC) (Mus musculus [1]): 4 | Concentration giving maximal ALP increase [2]: 1 pM | fold change (FC) [4]: 2 | fold change (FC) [5]: 6 | Activity (Mus musculus [6]): Active | fold change (FC) (Mus musculus [7]): 4 | Activity (Mus musculus [8]): 2.7 /millimeter | Activity_index (Mus musculus [9]): 1.84 | Activity (Mus musculus [10]): 0.0522 mm | Activity (Mus musculus [11]): 53.55 N/mm | Activity (Mus musculus [12]): 262.55 mJ | Activity (Mus musculus [13]): 0.177 micrometer/day | Activity (Mus musculus [14]): Active | Activity (Mus musculus [15]): Active | Activity (Mus musculus [16]): Active | Activity (Mus musculus [17]): Active | Activity (Mus musculus [18]): Active | Activity (Mus musculus [19]): Active | Activity (Mus musculus [20]): Active | Activity (Mus musculus [21]): Active | fold change (FC) (Mus musculus [22]): 6 | Activity (Mus musculus [23]): 44.359% | Activity (Mus musculus [24]): 0.164 mm
